Reference: ChEMBL document CHEMBL1125210, “Benzylated 1,2,3-triazoles as anticoccidiostats” (J Med Chem, 1991)

Columns and labels:
Eimeria acervulina = experiment: Anticoccidial activity in chicken against Eimeria acervulina.; format: functional; design: Reduction: concentration or dose not given beside the values
Summary of the method: (§1)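 3-Day-old chicks infected separately with E. tenella or E. acervulina; test compound given mixed in the feed at the stated rates. Activity was scored as percent suppression of oocyst production versus infected, unmedicated controls. Toxicity was judged from average weight gain relative to uninfected controls.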

Gallus gallus [1] = species: Gallus gallus; experiment: The compound was tested for anti-coccidial activity in chicken against Eimeria praecox (DP-785) measured at dose 121 (ppm in diet); format: functional
Eimeria tenella = experiment: Anticoccidial activity in chicken against E. tenella; format: functional; design: Reduction: concentration or dose not given beside the values; summary of the method: as §1
Gallus gallus [2] = species: Gallus gallus; experiment: The compound was tested for anti-coccidial activity in chicken against Eimeria maxima (DP-776) measured at dose 121 (ppm in diet); format: functional
Gallus gallus [3] = species: Gallus gallus; experiment: The compound was tested for anti-coccidial activity in chicken against Eimeria brunetti (FS-103) measured at dose 121 (ppm in diet); format: functional
Gallus gallus [4] = species: Gallus gallus; experiment: The compound was tested for anti-coccidial activity in chicken against Eimeria hagani (DP-786) measured at dose 121 (ppm in diet); format: functional
Gallus gallus [5] = species: Gallus gallus; experiment: The compound was tested for anti-coccidial activity in chicken against Eimeria acervulina (DP-761) measured at dose 121 (ppm in diet); format: functional
Gallus gallus [6] = species: Gallus gallus; experiment: The compound was tested for anti-coccidial activity in chicken against Eimeria tenella (DP-761) measured at dose 121 (ppm in diet); format: functional
Summary of the method: (§2)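 Test article mixed into the feed at the stated rates and given to 3-day-old chicks infected with […]. Each Eimeria species was inoculated separately. Activity was scored as percent suppression of oocyst output relative to infected, unmedicated controls. Toxicity was judged from average weight gain relative to uninfected controls.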

Gallus gallus [7] = species: Gallus gallus; experiment: The compound was tested for anti-coccidial activity in chicken against Eimeria mitis (LS-84) measured at dose 121 (ppm in diet); format: functional
Gallus gallus [8] = species: Gallus gallus; experiment: The compound was tested for anti-coccidial activity in chicken against Eimeria praecox (DP-785) measured at dose 15 (ppm in diet); format: functional
Gallus gallus [9] = species: Gallus gallus; experiment: The compound was tested for anti-coccidial activity in chicken against Eimeria acervulina (DP-761) measured at dose 15 (ppm in diet); format: functional
Gallus gallus [10] = species: Gallus gallus; experiment: The compound was tested for anti-coccidial activity in chicken against Eimeria brunetti (FS-103) measured at dose 30 (ppm in diet); format: functional
Gallus gallus [11] = species: Gallus gallus; experiment: The compound was tested for anti-coccidial activity in chicken against Eimeria tenella (DP-761) measured at dose 45 (ppm in diet); format: functional; summary of the method: as §2
Gallus gallus [12] = species: Gallus gallus; experiment: The compound was tested for anti-coccidial activity in chicken against Eimeria tenella (DP-761) measured at dose 15 (ppm in diet); format: functional; summary of the method: as §2
Gallus gallus [13] = species: Gallus gallus; experiment: The compound was tested for anti-coccidial activity in chicken against Eimeria brunetti (FS-103) measured at dose 60 (ppm in diet); format: functional
Gallus gallus [14] = species: Gallus gallus; experiment: The compound was tested for anti-coccidial activity in chicken against Eimeria brunetti (FS-103) measured at dose 7.5 (ppm in diet); format: functional
Gallus gallus [15] = species: Gallus gallus; experiment: The compound was tested for anti-coccidial activity in chicken against Eimeria necatrix (Aquet) measured at dose 15 (ppm in diet); format: functional
Gallus gallus [16] = species: Gallus gallus; experiment: The compound was tested for anti-coccidial activity in chicken against Eimeria tenella (DP-761) measured at dose 30 (ppm in diet); format: functional; summary of the method: as §2
Gallus gallus [17] = species: Gallus gallus; experiment: The compound was tested for anti-coccidial activity in chicken against Eimeria praecox (DP-785) measured at dose 7.5 (ppm in diet); format: functional
Gallus gallus [18] = species: Gallus gallus; experiment: The compound was tested for anti-coccidial activity in chicken against Eimeria praecox (DP-785) measured at dose 60 (ppm in diet); format: functional
Gallus gallus [19] = species: Gallus gallus; experiment: The compound was tested for anti-coccidial activity in chicken against Eimeria necatrix (Aquet) measured at dose 7.5 (ppm in diet); format: functional
Gallus gallus [20] = species: Gallus gallus; experiment: The compound was tested for anti-coccidial activity in chicken against Eimeria praecox (DP-785) measured at dose 45 (ppm in diet); format: functional
Gallus gallus [21] = species: Gallus gallus; experiment: The compound was tested for anti-coccidial activity in chicken against Eimeria maxima (DP-776) measured at dose 60 (ppm in diet); format: functional
Gallus gallus [22] = species: Gallus gallus; experiment: The compound was tested for anti-coccidial activity in chicken against Eimeria praecox (DP-785) measured at dose 30 (ppm in diet); format: functional
Gallus gallus [23] = species: Gallus gallus; experiment: The compound was tested for anti-coccidial activity in chicken against Eimeria tenella (DP-761) measured at dose 60 (ppm in diet); format: functional; summary of the method: as §2
Gallus gallus [24] = species: Gallus gallus; experiment: The compound was tested for anti-coccidial activity in chicken against Eimeria acervulina (DP-761) measured at dose 30 (ppm in diet); format: functional
Gallus gallus [25] = species: Gallus gallus; experiment: The compound was tested for anti-coccidial activity in chicken against Eimeria necatrix (Aquet) measured at dose 45 (ppm in diet); format: functional
Gallus gallus [26] = species: Gallus gallus; experiment: The compound was tested for anti-coccidial activity in chicken against Eimeria maxima (DP-776) measured at dose 15 (ppm in diet); format: functional
Gallus gallus [27] = species: Gallus gallus; experiment: The compound was tested for anti-coccidial activity in chicken against Eimeria acervulina (DP-761) measured at dose 7.5 (ppm in diet); format: functional
Gallus gallus [28] = species: Gallus gallus; experiment: The compound was tested for anti-coccidial activity in chicken against Eimeria acervulina (DP-761) measured at dose 60 (ppm in diet); format: functional
Gallus gallus [29] = species: Gallus gallus; experiment: The compound was tested for anti-coccidial activity in chicken against Eimeria brunetti (FS-103) measured at dose 45 (ppm in diet); format: functional
Gallus gallus [30] = species: Gallus gallus; experiment: The compound was tested for anti-coccidial activity in chicken against Eimeria necatrix (Aquet) measured at dose 60 (ppm in diet); format: functional
Gallus gallus [31] = species: Gallus gallus; experiment: The compound was tested for anti-coccidial activity in chicken against Eimeria maxima (DP-776) measured at dose 45 (ppm in diet); format: functional
Gallus gallus [32] = species: Gallus gallus; experiment: The compound was tested for anti-coccidial activity in chicken against Eimeria maxima (DP-776) measured at dose 7.5 (ppm in diet); format: functional
Gallus gallus [33] = species: Gallus gallus; experiment: The compound was tested for anti-coccidial activity in chicken against Eimeria tenella (DP-761) measured at dose 7.5 (ppm in diet); format: functional; summary of the method: as §2
Gallus gallus [34] = species: Gallus gallus; experiment: The compound was tested for anti-coccidial activity in chicken against Eimeria maxima (DP-776) measured at dose 30 (ppm in diet); format: functional
Gallus gallus [35] = species: Gallus gallus; experiment: The compound was tested for anti-coccidial activity in chicken against Eimeria brunetti (FS-103) measured at dose 15 (ppm in diet); format: functional
Gallus gallus [36] = species: Gallus gallus; experiment: The compound was tested for anti-coccidial activity in chicken against Eimeria acervulina (DP-761) measured at dose 45 (ppm in diet); format: functional
Gallus gallus [37] = species: Gallus gallus; experiment: The compound was tested for anti-coccidial activity in chicken against Eimeria necatrix (Aquet) measured at dose 30 (ppm in diet); format: functional
Gallus gallus [38] = species: Gallus gallus; experiment: The compound was tested for anti-coccidial activity in chicken against Eimeria acervulina; format: organism-based; details: in vivo; summary of the method: as §1
Gallus gallus [39] = species: Gallus gallus; experiment: The compound was tested for anti-coccidial activity in chicken against Eimeria tenella; format: organism-based; details: in vivo; summary of the method: as §2

Question: `CC[C@@]1([C@@H]2O[C@@H]([C@H]3O[C@@](O)(CO)[C@H](C)C[C@@H]3C)C[C@@H]2C)CC[C@H]([C@]2(C)CC[C@]3(C[C@H](O)[C@@H](C)[C@@H]([C@@H](C)[C@@H](OC)[C@H](C)C(=O)O)O3)O2)O1` [MONENSIN] was tested. Which Reduction (Eimeria acervulina) did it give?
Answer: The Reduction was 80%.

Question: And the Reduction (Gallus gallus [1])?
Answer: Its Reduction is 19%.

Question: What about the Reduction (Eimeria tenella) of the same compound?
Answer: The Reduction was 80%.

Question: What about the Reduction (Gallus gallus [2]) of the same compound?
Answer: Its Reduction is 73%.

Question: And the Reduction (Gallus gallus [3])?
Answer: Its Reduction is 100%.

Question: And the Reduction (Gallus gallus [4])?
Answer: The Reduction was 19%.

Question: What about the Reduction (Gallus gallus [5]) of the same compound?
Answer: Its Reduction is 4%.

Question: What about the Reduction (Gallus gallus [6]) of the same compound?
Answer: The Reduction was 100%.

Question: And the Reduction (Gallus gallus [7])?
Answer: Its Reduction is 72%.

Question: What does the source list for `NC(=O)c1nnn(Cc2cc(Cl)c(C(=O)c3ccc(Cl)cc3)c(Cl)c2)c1N` [CARBOXYAMIDOTRIAZOLE]?
Answer: Reduction (Gallus gallus [8]): 98%; Reduction (Gallus gallus [9]): 98%; Reduction (Gallus gallus [10]): 100%; Reduction (Eimeria acervulina): 90%; Reduction (Gallus gallus [11]): 99.9%; Reduction (Gallus gallus [12]): 83%; Reduction (Gallus gallus [13]): 100%; Reduction (Eimeria tenella): 80%; Reduction (Gallus gallus [14]): 58%; Reduction (Gallus gallus [15]): 88%; Reduction (Gallus gallus [16]): 98%; Reduction (Gallus gallus [17]): 72%; Reduction (Gallus gallus [18]): 100%; Reduction (Gallus gallus [19]): 12%; Reduction (Gallus gallus [20]): 100%; Reduction (Gallus gallus [21]): 99.9%; Reduction (Gallus gallus [22]): 100%; Reduction (Gallus gallus [23]): 99.9%; Reduction (Gallus gallus [24]): 99.9%; Reduction (Gallus gallus [25]): 100%; Reduction (Gallus gallus [26]): 99.9%; Reduction (Gallus gallus [27]): 21%; Reduction (Gallus gallus [28]): 99.9%; Reduction (Gallus gallus [29]): 100%; Reduction (Gallus gallus [30]): 100%; Reduction (Gallus gallus [31]): 99.9%; Reduction (Gallus gallus [32]): 99.9%; Reduction (Gallus gallus [33]): 60%; Reduction (Gallus gallus [34]): 99.9%; Reduction (Gallus gallus [35]): 95%; Reduction (Gallus gallus [36]): 99.9%; Reduction (Gallus gallus [37]): 100%

Question: Which minimum effective dose (Gallus gallus [38]) does the source give for `NC(=O)c1c(N)nnn1Cc1cc(Cl)c(C(=O)c2ccc(Cl)cc2)c(Cl)c1` here?
Answer: Its minimum effective dose is greater than 500 ppm.

Question: And the minimum effective dose (Gallus gallus [39])?
Answer: The minimum effective dose was greater than 500 ppm.
